Measurements: ChEMBL document CHEMBL1144277, “Acyl sulfonamide anti-proliferatives. Part 2: activity of heterocyclic sulfonamide derivatives” (Bioorg Med Chem Lett, 2005)

How the values were obtained:
HCT-116 [1] = test: Zone of inhibition by the compound against HCT116 human tumor cells at dose of 200 ug/disk; format: functional
In short: (§1)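 HCT116 colon carcinoma cells in a soft-agar disk diffusion assay, giving a qualitative measure of cytotoxicity. The test agent is applied on a disk at the stated µg per disk. The zone of inhibition is read in zone units (200 units = 6.5 mm), and a zero zone means no inhibition.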

[2] = Zone of inhibition by the compound against Normal fibroblasts at dose of 190 ug/disk; Range 0-350; format: functional
In short: (§2)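 Soft-agar disk diffusion assay on L1210 leukemia cells or normal fibroblasts, with the agent applied on a disk at the stated µg per disk. The zone of inhibition is recorded in zone units (200 units = 6.5 mm), and a zero zone denotes no inhibition.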

L1210 [3] = test: Zone of inhibition by the compound against L1210 Cells at dose of 190 ug/disk; No inhibition; format: functional, Mus musculus; in short: as §2
HCT-116 [4] = test: Zone of inhibition by the compound against HCT116 human tumor cells at dose of 190 ug/disk; format: functional; in short: as §1
[5] = Inhibitory concentration against Vascular Endothelial Growth Factor dependent Human Umbilical Vascular Endothelial Cells (VEGF-HUVEC); format: functional
In short: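 Anti-proliferative IC50 measured in HUVEC whose growth depends on VEGF; reported values are means of at least three experiments.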

[6] = Zone of inhibition by the compound against Normal fibroblasts at dose of 210 ug/disk; Range 0-370; format: functional; in short: as §2
L1210 [7] = test: Zone of inhibition by the compound against L1210 Cells at dose of 210 ug/disk;; format: functional, Mus musculus; in short: as §2
HCT-116 [8] = test: Zone of inhibition by the compound against HCT116 human tumor cells at dose of 210 ug/disk; format: functional; in short: as §1
HCT-116 [9] = test: Zone of inhibition by the compound against HCT116 human tumor cells at dose of 115 ug/disk; format: functional; in short: as §1
[10] = Zone of inhibition by the compound against Normal fibroblasts at dose of 200 ug/disk; Range 0-400; format: functional; in short: as §2
L1210 [11] = test: Zone of inhibition by the compound against L1210 Cells at dose of 200 ug/disk; No inhibition; format: functional, Mus musculus; in short: as §2
[12] = Zone of inhibition by the compound against Normal fibroblasts at dose of 210 ug/disk; Range 0-400; format: functional; in short: as §2
L1210 [13] = test: Zone of inhibition by the compound against L1210 Cells at dose of 210 ug/disk; No inhibition; format: functional, Mus musculus; in short: as §2
L1210 [14] = test: Zone of inhibition by the compound against L1210 Cells at dose of 210 ug/disk; Range 0-60; format: functional, Mus musculus; in short: as §2
[15] = Zone of inhibition by the compound against Normal fibroblasts at dose of 210 ug/disk; Range 0-330; format: functional; in short: as §2
L1210 [16] = test: Zone of inhibition by the compound against L1210 Cells at dose of 200 ug/disk; Range 0-250; format: functional, Mus musculus; in short: as §2
[17] = Zone of inhibition by the compound against Normal fibroblasts at dose of 210 ug/disk; Range 0-270; format: functional; in short: as §2
L1210 [18] = test: Zone of inhibition by the compound against L1210 Cells at dose of 210 ug/disk; Range 200-270; format: functional, Mus musculus; in short: as §2
HCT-116 [19] = test: Zone of inhibition by the compound against HCT116 human tumor cells at dose of 210 ug/disk; Range 470-530; format: functional; in short: as §1

| Structure (SMILES) | IC50 [5] [nM] | further results |
| --- | --- | --- |
| O=C(NS(=O)(=O)c1ccc(Cl)cc1)c1ccc(Cl)cc1Cl |  | Zone of inhibition (HCT-116 [1]): 660 zone of inhibition units |
| O=C(NS(=O)(=O)c1cccs1)c1ccc(Cl)cc1Cl | 540 | Zone of inhibition [2]: 350 zone of inhibition units; Zone of inhibition (L1210 [3]): 0 zone of inhibition units; Zone of inhibition (HCT-116 [4]): 490 zone of inhibition units |
| O=C(NS(=O)(=O)c1ccc2ccsc2c1)c1ccc(Cl)cc1Cl | 640 |  |
| O=C(NS(=O)(=O)c1cc(Br)c(Br)s1)c1ccc(Cl)cc1Cl | 220 |  |
| O=C(NS(=O)(=O)c1cc2ccccc2s1)c1ccc(Cl)cc1Cl | 960 | Zone of inhibition [6]: 370 zone of inhibition units; Zone of inhibition (L1210 [7]): 100 zone of inhibition units; Zone of inhibition (HCT-116 [8]): 500 zone of inhibition units |
| O=C(NS(=O)(=O)c1ccc(Cl)c(Cl)c1)c1ccc(Cl)cc1Cl |  | Zone of inhibition (HCT-116 [1]): 560 zone of inhibition units |
| CCc1nc(S(=O)(=O)NC(=O)c2ccc(Cl)cc2Cl)c[nH]1 | > 20000 |  |
| O=C(NS(=O)(=O)c1ccc2sccc2c1)c1ccc(Cl)cc1Cl | 620 |  |
| N#Cc1ccc(S(=O)(=O)NC(=O)c2ccc(Cl)cc2Cl)s1 | 3160 |  |
| O=C(NS(=O)(=O)c1ccccc1)c1ccc(Cl)cc1Cl |  | Zone of inhibition (HCT-116 [9]): 700 zone of inhibition units |
| O=C(NS(=O)(=O)c1ccc2c(c1)OCO2)c1ccc(Cl)cc1Cl | 480 | Zone of inhibition [10]: 400 zone of inhibition units; Zone of inhibition (HCT-116 [1]): 610 zone of inhibition units; Zone of inhibition (L1210 [11]): 0 zone of inhibition units |
| O=C(NS(=O)(=O)c1cccc2cc[nH]c12)c1ccc(Cl)cc1Cl | 3040 |  |
| CCc1ccc(S(=O)(=O)NC(=O)c2ccc(Cl)cc2Cl)s1 | 310 |  |
| O=C(NS(=O)(=O)c1ccc2c(c1)CCO2)c1ccc(Cl)cc1Cl | 430 | Zone of inhibition [12]: 400 zone of inhibition units; Zone of inhibition (HCT-116 [8]): 680 zone of inhibition units; Zone of inhibition (L1210 [13]): 0 zone of inhibition units |
| Cc1ccc(S(=O)(=O)NC(=O)c2ccc(Cl)cc2Cl)s1 | 600 |  |
| CN1CCc2ccc(S(=O)(=O)NC(=O)c3ccc(Cl)cc3Cl)cc21 | 1540 | Zone of inhibition (L1210 [14]): 60 zone of inhibition units; Zone of inhibition [15]: 330 zone of inhibition units; Zone of inhibition (HCT-116 [8]): 630 zone of inhibition units |
| O=C(NS(=O)(=O)c1cc2ccccc2o1)c1ccc(Cl)cc1Cl | 970 |  |
| COc1ccc(S(=O)(=O)NC(=O)c2ccc(Cl)cc2Cl)s1 | 680 |  |

| Structure (SMILES) | IC50 [5] [nM] | further results |
| --- | --- | --- |
| COC(=O)c1ccc(S(=O)(=O)NC(=O)c2ccc(Cl)cc2Cl)s1 | 1390 |  |
| O=C(NS(=O)(=O)c1cnc(Cl)s1)c1ccc(Cl)cc1Cl | 1090 |  |
| COc1ncc(S(=O)(=O)NC(=O)c2ccc(Cl)cc2Cl)s1 | 540 |  |
| O=C(NS(=O)(=O)c1ccc2c(c1)OCCO2)c1ccc(Cl)cc1Cl | 400 | Zone of inhibition [10]: 400 zone of inhibition units; Zone of inhibition (L1210 [16]): 250 zone of inhibition units; Zone of inhibition (HCT-116 [1]): 580 zone of inhibition units |
| O=C(NS(=O)(=O)c1ccc(Cl)s1)c1ccc(Cl)cc1Cl | 360 |  |
| O=C(NS(=O)(=O)c1cccc2sccc12)c1ccc(Cl)cc1Cl | 3300 |  |
| O=C(NS(=O)(=O)c1ccc2ccoc2c1)c1ccc(Cl)cc1Cl | 590 |  |
| CCc1ncc(S(=O)(=O)NC(=O)c2ccc(Cl)cc2Cl)s1 | 600 |  |
| O=C(NS(=O)(=O)c1cc(Cl)c(Br)s1)c1ccc(Cl)cc1Cl | 760 |  |
| O=C(NS(=O)(=O)c1cc(Br)cs1)c1ccc(Cl)cc1Cl | 600 |  |
| O=C(NS(=O)(=O)c1ccc2ccccc2c1)c1ccc(Cl)cc1Cl | 800 | Zone of inhibition [17]: 270 zone of inhibition units; Zone of inhibition (L1210 [18]): 270 zone of inhibition units; Zone of inhibition (HCT-116 [19]): 530 zone of inhibition units |
| O=C(NS(=O)(=O)c1ccsc1)c1ccc(Cl)cc1Cl | 1270 |  |
| O=C(NS(=O)(=O)c1cccc2ccoc12)c1ccc(Cl)cc1Cl | 5210 |  |
| Cc1csc(S(=O)(=O)NC(=O)c2ccc(Cl)cc2Cl)c1 | 700 |  |
| Cc1ncc(S(=O)(=O)NC(=O)c2ccc(Cl)cc2Cl)s1 | 1180 |  |
| O=C(NS(=O)(=O)c1cccc2ccsc12)c1ccc(Cl)cc1Cl | 4160 |  |
| O=C(NS(=O)(=O)c1ccc2cc[nH]c2c1)c1ccc(Cl)cc1Cl | 1870 |  |
| O=C(NS(=O)(=O)c1cc(Cl)cs1)c1ccc(Cl)cc1Cl | 390 |  |
